{"data": "Assay results of several laboratories", "ADORA2B": "Adenosine receptor A2b (ADORA2B, Homo sapiens, UniProt P29275)", "PBRM1 bromodomain": "Protein polybromo-1, bromodomain (PBRM1, Homo sapiens, UniProt Q86U86)", "Melanocortin receptor 3": "Melanocortin receptor 3 (Mus musculus, UniProt P33033)", "BRD2 BD2": "Bromodomain-containing protein 2, BD2 (BRD2, Homo sapiens, UniProt P25440)", "note": "Protocols differ between the studies behind these lines."}
{"SMILES": "CCCN1CCCn2c1nc1c2c(=O)n(C)c(=O)n1C", "target": "ADORA2B", "assay": "ligand displacement, radioligand", "setting": "cell membranes", "quantity": "Ki", "value": "> 10 µM"}
{"SMILES": "CCNC(=O)[C@H]1O[C@@H](n2cnc3c(N)nc(NN=C[C@H]4CCC=CO4)nc32)[C@H](O)[C@@H]1O", "target": "ADORA2B", "assay": "GTPγS binding, agonist", "setting": "cell membranes", "quantity": "EC50", "value": "13.2 µM"}
{"SMILES": "CCCCCCN1CCCn2c1nc1c2c(=O)n(C)c(=O)n1C", "target": "ADORA2B", "assay": "ligand displacement, radioligand", "setting": "cell membranes", "quantity": "Ki", "value": "> 10 µM"}
{"SMILES": "Cc1ncsc1-c1ccc(CNC(=O)[C@@H]2C[C@H](O)CN2C(=O)[C@@H](NC(=O)C2(F)CC2)C(C)(C)C)c(OCCc2ccc(CN3CCN(c4cc(-c5ccccc5O)nnc4N)CC3)cc2)c1", "target": "PBRM1 bromodomain", "assay": "binding, SPR", "quantity": "Kd", "value": "1.2 µM"}
{"SMILES": "CCCCCCCCCCCCC/C=C/[C@@H](O)[C@@H](N)COP(=O)(O)O", "target": "Potassium channel subfamily K member 2 (KCNK2, Homo sapiens, UniProt O95069)", "assay": "binding, BRET", "quantity": "Kd", "value": "> 500 µM"}
{"SMILES": "Cc1cc2ccccc2n1CCNC(=O)c1ccc(N2CCCCC2)cc1", "target": "Prostaglandin E2 receptor EP2 subtype (PTGER2, Homo sapiens, UniProt P43116)", "assay": "cAMP, antagonist, TR-FRET", "quantity": "Kb", "value": "~0.01 µM"}
{"SMILES": "Cc1cc2nc3c(=O)[nH]c(=O)nc-3n(C[C@H](O)[C@H](O)[C@H](O)COP(=O)(O)OP(=O)(O)OC[C@H]3O[C@@H](n4cnc5c(N)ncnc54)[C@H](O)[C@@H]3O)c2cc1C", "target": "Muscleblind-like protein 1 (Homo sapiens, UniProt Q9NR56)", "assay": "binding", "setting": "lysate", "quantity": "Kd", "value": "0.023 µM"}
{"SMILES": "N=C(N)NCCC[C@H](NC(=O)[C@H](CC(=O)O)NC(=O)[C@H](Cc1c[nH]c2ccccc12)NC(=O)[C@H](CCCNC(=N)N)NC(=O)[C@@H](N)Cc1ccccc1)C(=O)N[C@@H](Cc1ccccc1)C(=O)O", "target": "Melanocortin receptor 3", "assay": "reporter gene, agonist", "quantity": "EC50", "value": "20.4 µM"}
{"SMILES": "Cc1noc(C)c1-c1ccc(-c2nc3cnccn3c2NC(C)(C)C)cc1", "target": "BRD2 BD2", "assay": "cell-free assay, competition with immobilised ligand", "quantity": "Kd", "value": "0.095 µM"}
{"SMILES": "N=C(N)NCCC[C@H](NC(=O)[C@H](CC(=O)O)NC(=O)[C@H](Cc1c[nH]c2ccccc12)NC(=O)[C@H](CCCNC(=N)N)NC(=O)[C@@H](N)Cc1ccccc1)C(=O)N[C@@H](Cc1ccccc1)C(=O)NCC(=O)O", "target": "Melanocortin receptor 3", "assay": "reporter gene, agonist", "quantity": "EC50", "value": "> 100 µM"}
{"SMILES": "CCCCN1CCCn2c1nc1c2c(=O)n(CCC)c(=O)n1CCC", "target": "ADORA2B", "assay": "ligand displacement, radioligand", "setting": "cell membranes", "quantity": "Ki", "value": "1.32 µM"}
{"SMILES": "N=C(N)NCCC[C@H](NC(=O)[C@H](Cc1ccccc1)NC(=O)[C@@H](N)Cc1cnc[nH]1)C(=O)N[C@@H](Cc1c[nH]c2ccccc12)C(=O)O", "target": "Melanocortin receptor 3", "assay": "reporter gene, agonist", "quantity": "EC50", "value": "> 100 µM"}
{"SMILES": "CCN1CCCn2c1nc1c2c(=O)n(C)c(=O)n1C", "target": "ADORA2B", "assay": "ligand displacement, radioligand", "setting": "cell membranes", "quantity": "Ki", "value": "> 10 µM"}
{"SMILES": "CCCCCCCC/C=C\\CCCCCCCC(=O)SCCNC(=O)CCNC(=O)[C@H](O)C(C)(C)COP(=O)(O)OP(=O)(O)OC[C@H]1O[C@@H](n2cnc3c(N)ncnc32)[C@H](O)[C@@H]1OP(=O)(O)O", "target": "fadR (Vibrio cholerae, UniProt Q9KQU8)", "assay": "binding, ITC", "quantity": "Kd", "value": "0.006 µM"}
{"SMILES": "CCC(C)N1CCCn2c1nc1c2c(=O)n(C)c(=O)n1C (stereo not shown)", "target": "ADORA2B", "assay": "ligand displacement, radioligand", "setting": "cell membranes", "quantity": "Ki", "value": "> 10 µM"}
{"SMILES": "CCCCN1CCC(COC(=O)c2ccc(N)c(OCF)c2)CC1", "target": "Beta-3 adrenergic receptor (ADRB3, Homo sapiens, UniProt P13945)", "assay": "cell-free assay, radioligand", "quantity": "Ki", "value": "> 10 µM"}
{"SMILES": "N=C(N)NCCC[C@H](NC(=O)[C@H](CC(=O)O)NC(=O)[C@H](Cc1c[nH]c2ccccc12)NC(=O)[C@H](CCCNC(=N)N)NC(=O)[C@H](Cc1ccccc1)NC(=O)[C@@H](N)Cc1c[nH]cn1)C(=O)N[C@@H](Cc1ccccc1)C(=O)NCC(=O)O", "target": "Melanocortin receptor 3", "assay": "reporter gene, agonist", "quantity": "EC50", "value": "2.67 µM"}
{"SMILES": "CCOc1cc(-c2nncn2C)ccc1Nc1ncc2cc(C)nc(NCC(C)(C)C)c2n1", "target": "Dual serine/threonine and tyrosine protein kinase (DSTYK, Homo sapiens, UniProt Q6XUX3)", "assay": "binding, competition with immobilised ligand", "quantity": "Kd", "value": "0.17 µM"}
{"SMILES": "CC(C)CN1CCCn2c1nc1c2c(=O)n(C)c(=O)n1C", "target": "ADORA2B", "assay": "ligand displacement, radioligand", "setting": "cell membranes", "quantity": "Ki", "value": "> 10 µM"}
{"SMILES": "CSCC[C@H](N)C(=O)NCC(=O)N[C@@H](Cc1c[nH]cn1)C(=O)N[C@@H](Cc1ccccc1)C(=O)N[C@@H](CCCNC(=N)N)C(=O)N[C@@H](Cc1c[nH]c2ccccc12)C(=O)N[C@@H](CC(=O)O)C(=O)N[C@@H](CCCNC(=N)N)C(=O)N[C@@H](Cc1ccccc1)C(=O)NCC(=O)O", "target": "Melanocortin receptor 3", "assay": "reporter gene, agonist", "quantity": "EC50", "value": "0.26 µM"}
{"SMILES": "Cc1ncsc1-c1ccc(CNC(=O)[C@@H]2C[C@H](O)CN2C(=O)[C@@H](NC(=O)C2(F)CC2)C(C)(C)C)c(OCCOc2ccc(CN3CCN(c4cc(-c5ccccc5O)nnc4N)CC3)cc2)c1", "target": "PBRM1 bromodomain", "assay": "binding, SPR", "quantity": "Kd", "value": "0.62 µM"}
{"SMILES": "CCCCN1CCC(COC(=O)c2ccc(N)c(OC)c2)CC1", "target": "5-hydroxytryptamine receptor 4 (HTR4, Homo sapiens, UniProt Q13639)", "assay": "ligand displacement, radioligand", "quantity": "Ki", "value": "0.0011 µM"}
{"SMILES": "N=C(N)NCCC[C@H](NC(=O)[C@@H](N)CC(=O)O)C(=O)N[C@@H](Cc1ccccc1)C(=O)O", "target": "Melanocortin receptor 3", "assay": "reporter gene, agonist", "quantity": "EC50", "value": "> 100 µM"}
{"SMILES": "CNC(=O)COc1cc2cc(Nc3nc(N4CCC(C(=O)NCCCCCCCNC(=O)C[C@@H]5N=C(c6ccc(Cl)cc6)c6c(sc(C)c6C)-n6c(C)nnc65)CC4)ncc3Cl)cc(OC)c2n(C)c1=O", "target": "B-cell lymphoma 6 protein (BCL6, Homo sapiens, UniProt P41182, C67R/C84N/C8Q)", "assay": "binding, ITC", "quantity": "Kd", "value": "> 1000 µM"}
{"SMILES": "N=C(N)NCCC[C@H](N)C(=O)N[C@@H](Cc1ccccc1)C(=O)NCC(=O)O", "target": "Melanocortin receptor 3", "assay": "reporter gene, agonist", "quantity": "EC50", "value": "> 100 µM"}
{"SMILES": "CC(=O)N[C@H](C(=O)N1C[C@H](O)C[C@H]1C(=O)NCc1ccc(-c2scnc2C)cc1)C(C)(C)SCCCCCCNC(=O)C[C@@H]1N=C(c2ccc(Cl)cc2)c2c(sc(C)c2C)-n2c(C)nnc21", "target": "BRD2 BD2", "assay": "binding, ITC", "quantity": "Kd", "value": "0.094 µM"}
{"SMILES": "C=CN1CCCn2c1nc1c2c(=O)n(C)c(=O)n1C", "target": "ADORA2B", "assay": "ligand displacement, radioligand", "setting": "cell membranes", "quantity": "Ki", "value": "> 10 µM"}
{"SMILES": "N=C(N)NCCC[C@H](NC(=O)[C@@H](N)CC(=O)O)C(=O)N[C@@H](Cc1ccccc1)C(=O)NCC(=O)O", "target": "Melanocortin receptor 3", "assay": "reporter gene, agonist", "quantity": "EC50", "value": "> 100 µM"}
